Legend:
[1] = target: Serine/threonine-protein kinase greatwall (Homo sapiens, UniProt Q96GX5); assay: Inhibition of MASTL in human HeLa cells lysate pre incubated for 15 mins followed by ATP acyl phosphate probe addition and measured after 10 mins by LC-MS/MS analysis; assay type: subcellular
[2] = target: T1, Serine/threonine-protein kinase TAO2 (Homo sapiens) (UniProt Q9UL54); assay: Inhibition of TAO2 in human HeLa cells lysate at 10 uM pre incubated for 15 mins followed by ATP acyl phosphate probe addition and measured after 10 mins by LC-MS/MS analysis relative to control; assay type: subcellular; conditions: time 25.0 min
T1 sequence (whole entry): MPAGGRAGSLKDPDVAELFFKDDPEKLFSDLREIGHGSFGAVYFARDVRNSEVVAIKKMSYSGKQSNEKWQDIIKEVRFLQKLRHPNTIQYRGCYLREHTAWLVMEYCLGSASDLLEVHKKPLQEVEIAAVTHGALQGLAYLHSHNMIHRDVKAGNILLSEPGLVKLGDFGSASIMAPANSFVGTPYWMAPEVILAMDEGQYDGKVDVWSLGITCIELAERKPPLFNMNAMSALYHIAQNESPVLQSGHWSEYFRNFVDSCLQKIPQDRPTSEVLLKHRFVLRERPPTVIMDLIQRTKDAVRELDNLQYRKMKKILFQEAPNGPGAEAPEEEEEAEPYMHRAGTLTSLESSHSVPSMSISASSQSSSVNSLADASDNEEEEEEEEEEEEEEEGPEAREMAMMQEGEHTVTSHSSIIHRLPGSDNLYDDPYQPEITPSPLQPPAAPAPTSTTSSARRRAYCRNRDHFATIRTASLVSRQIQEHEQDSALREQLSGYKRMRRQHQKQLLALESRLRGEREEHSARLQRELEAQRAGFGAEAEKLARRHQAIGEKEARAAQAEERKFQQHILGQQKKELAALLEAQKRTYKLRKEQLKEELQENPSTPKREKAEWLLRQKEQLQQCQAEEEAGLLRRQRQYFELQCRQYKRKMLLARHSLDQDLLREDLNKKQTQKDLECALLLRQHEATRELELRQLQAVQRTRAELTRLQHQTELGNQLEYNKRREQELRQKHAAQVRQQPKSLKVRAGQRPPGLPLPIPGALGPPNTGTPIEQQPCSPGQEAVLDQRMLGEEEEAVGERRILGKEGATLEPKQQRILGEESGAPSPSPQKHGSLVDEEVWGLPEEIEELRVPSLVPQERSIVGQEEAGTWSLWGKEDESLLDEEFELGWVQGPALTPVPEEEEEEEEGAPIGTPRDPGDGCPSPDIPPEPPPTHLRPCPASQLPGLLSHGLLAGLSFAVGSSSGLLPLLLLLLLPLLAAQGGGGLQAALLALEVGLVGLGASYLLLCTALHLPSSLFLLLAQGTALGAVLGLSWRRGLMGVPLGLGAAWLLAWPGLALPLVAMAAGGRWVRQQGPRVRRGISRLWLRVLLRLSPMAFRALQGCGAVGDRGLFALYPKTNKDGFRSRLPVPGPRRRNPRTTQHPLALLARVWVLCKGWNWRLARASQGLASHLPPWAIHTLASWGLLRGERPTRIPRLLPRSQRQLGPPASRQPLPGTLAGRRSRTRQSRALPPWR

[3] = target: Mitogen-activated protein kinase 14 (Homo sapiens, UniProt Q16539); assay: Inhibition of p38a in human HeLa cells lysate at 2 uM pre incubated for 15 mins followed by ATP acyl phosphate probe addition and measured after 10 mins by LC-MS/MS analysis relative to control; assay type: subcellular; conditions: time 25.0 min
[4] = target: Peripheral plasma membrane protein CASK (Homo sapiens) (UniProt O14936); assay: Inhibition of CASK in human HeLa cells lysate at 10 uM pre incubated for 15 mins followed by ADP acyl phosphate probe addition and measured after 10 mins by LC-MS/MS analysis relative to control; assay type: subcellular; conditions: time 25.0 min
Method in brief: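 KiNativ profiling in HeLa lysate (5 mg/mL total protein). Lysate incubated 15 min with inhibitor at 50, 10, 2, 0.8 or 0 μM. ATP or ADP acylphosphate probe then added (5 μM final) and reacted 10 min. Reaction stopped with urea and analysed by targeted MS, using up to four fragment ions per kinase peptide-probe conjugate. % inhibition taken against untreated lysate. Run in duplicate.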

[5] = target: Serine/threonine-protein kinase Nek8 (Homo sapiens, UniProt Q86SG6); assay: Inhibition of NEK8 in human HeLa cells lysate pre incubated for 15 mins followed by ADP acyl phosphate probe addition and measured after 10 mins by LC-MS/MS analysis; assay type: subcellular
[6] = target: Interleukin-1 receptor-associated kinase 4 (Homo sapiens, UniProt Q9NWZ3); assay: Inhibition of IRAK4 in human HeLa cells lysate pre incubated for 15 mins followed by ADP acyl phosphate probe addition and measured after 10 mins by LC-MS/MS analysis; assay type: subcellular
[7] = target: Serine/threonine-protein kinase Nek9 (Homo sapiens, UniProt Q8TD19); assay: Inhibition of NEK9 in human HeLa cells lysate pre incubated for 15 mins followed by ADP acyl phosphate probe addition and measured after 10 mins by LC-MS/MS analysis; assay type: subcellular
[8] = target: Proto-oncogene tyrosine-protein kinase ROS (Homo sapiens) (UniProt P08922); assay: Inhibition of ROS1 (unknown origin) assessed as remaining activity at 10 uM by ATP-competition binding assay relative to control
p38 delta/gamma = p38 delta/gamma (Homo sapiens, UniProt O15264+P53778); assay: Inhibition of P38delta/gamma in human HeLa cells lysate pre incubated for 15 mins followed by ATP acyl phosphate probe addition and measured after 10 mins by LC-MS/MS analysis; assay type: subcellular
[9] = target: STE20-like serine/threonine-protein kinase (Homo sapiens, UniProt Q9H2G2); assay: Inhibition of SLK in human HeLa cells lysate pre incubated for 15 mins followed by ATP acyl phosphate probe addition and measured after 10 mins by LC-MS/MS analysis; assay type: subcellular
[10] = target: Ribosomal protein S6 kinase alpha-1 (Homo sapiens, UniProt Q15418); assay: Inhibition of RSK1 domain 2 K2 site in human HeLa cells lysate at 2 uM pre incubated for 15 mins followed by ADP acyl phosphate probe addition and measured after 10 mins by LC-MS/MS analysis relative to control; assay type: subcellular; conditions: time 25.0 min
[11] = target: Calcium/calmodulin-dependent protein kinase type II subunit delta (Homo sapiens, UniProt Q13557); assay: Inhibition of CAMK2d in human HeLa cells lysate pre incubated for 15 mins followed by ADP acyl phosphate probe addition and measured after 10 mins by LC-MS/MS analysis; assay type: subcellular
Method in brief: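 KiNativ-type profiling in HeLa lysate (5 mg/mL total protein). Lysate preincubated 15 min with inhibitor at 50, 10, 2, 0.8 or 0 μM, then ATP or ADP acylphosphate probe added (5 μM final) for 10 min. Reaction stopped with urea and analysed by targeted MS, using up to four fragment ions per kinase peptide-probe conjugate. % inhibition calculated against untreated lysate. Duplicate reactions.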

Chain of Serine/threonine-protein kinase greatwall (Q96GX5 whole entry): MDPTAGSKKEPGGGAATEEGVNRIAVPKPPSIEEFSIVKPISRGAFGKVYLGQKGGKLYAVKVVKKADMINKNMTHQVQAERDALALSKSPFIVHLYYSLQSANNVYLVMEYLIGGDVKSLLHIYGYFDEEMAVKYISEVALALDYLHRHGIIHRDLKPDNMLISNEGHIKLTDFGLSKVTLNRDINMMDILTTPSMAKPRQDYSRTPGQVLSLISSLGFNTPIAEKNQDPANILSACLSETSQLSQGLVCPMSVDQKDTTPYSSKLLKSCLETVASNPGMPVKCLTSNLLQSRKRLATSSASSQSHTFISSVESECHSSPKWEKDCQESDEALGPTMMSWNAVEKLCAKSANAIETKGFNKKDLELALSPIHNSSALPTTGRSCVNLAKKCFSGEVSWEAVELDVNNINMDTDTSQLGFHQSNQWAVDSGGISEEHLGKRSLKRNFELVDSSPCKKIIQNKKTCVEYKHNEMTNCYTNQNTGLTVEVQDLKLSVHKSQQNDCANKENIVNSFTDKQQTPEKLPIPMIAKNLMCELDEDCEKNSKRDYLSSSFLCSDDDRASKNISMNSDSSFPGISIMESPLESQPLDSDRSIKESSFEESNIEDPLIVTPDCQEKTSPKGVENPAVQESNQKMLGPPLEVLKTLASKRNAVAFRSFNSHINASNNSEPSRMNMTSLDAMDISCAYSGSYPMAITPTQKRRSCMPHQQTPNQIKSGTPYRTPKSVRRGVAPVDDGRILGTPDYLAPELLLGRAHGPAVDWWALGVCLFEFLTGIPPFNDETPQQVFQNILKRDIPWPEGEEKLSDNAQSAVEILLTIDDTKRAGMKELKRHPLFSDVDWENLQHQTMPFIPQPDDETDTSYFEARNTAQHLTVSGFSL
Chain of Proto-oncogene tyrosine-protein kinase ROS (Homo sapiens) (P08922 whole entry): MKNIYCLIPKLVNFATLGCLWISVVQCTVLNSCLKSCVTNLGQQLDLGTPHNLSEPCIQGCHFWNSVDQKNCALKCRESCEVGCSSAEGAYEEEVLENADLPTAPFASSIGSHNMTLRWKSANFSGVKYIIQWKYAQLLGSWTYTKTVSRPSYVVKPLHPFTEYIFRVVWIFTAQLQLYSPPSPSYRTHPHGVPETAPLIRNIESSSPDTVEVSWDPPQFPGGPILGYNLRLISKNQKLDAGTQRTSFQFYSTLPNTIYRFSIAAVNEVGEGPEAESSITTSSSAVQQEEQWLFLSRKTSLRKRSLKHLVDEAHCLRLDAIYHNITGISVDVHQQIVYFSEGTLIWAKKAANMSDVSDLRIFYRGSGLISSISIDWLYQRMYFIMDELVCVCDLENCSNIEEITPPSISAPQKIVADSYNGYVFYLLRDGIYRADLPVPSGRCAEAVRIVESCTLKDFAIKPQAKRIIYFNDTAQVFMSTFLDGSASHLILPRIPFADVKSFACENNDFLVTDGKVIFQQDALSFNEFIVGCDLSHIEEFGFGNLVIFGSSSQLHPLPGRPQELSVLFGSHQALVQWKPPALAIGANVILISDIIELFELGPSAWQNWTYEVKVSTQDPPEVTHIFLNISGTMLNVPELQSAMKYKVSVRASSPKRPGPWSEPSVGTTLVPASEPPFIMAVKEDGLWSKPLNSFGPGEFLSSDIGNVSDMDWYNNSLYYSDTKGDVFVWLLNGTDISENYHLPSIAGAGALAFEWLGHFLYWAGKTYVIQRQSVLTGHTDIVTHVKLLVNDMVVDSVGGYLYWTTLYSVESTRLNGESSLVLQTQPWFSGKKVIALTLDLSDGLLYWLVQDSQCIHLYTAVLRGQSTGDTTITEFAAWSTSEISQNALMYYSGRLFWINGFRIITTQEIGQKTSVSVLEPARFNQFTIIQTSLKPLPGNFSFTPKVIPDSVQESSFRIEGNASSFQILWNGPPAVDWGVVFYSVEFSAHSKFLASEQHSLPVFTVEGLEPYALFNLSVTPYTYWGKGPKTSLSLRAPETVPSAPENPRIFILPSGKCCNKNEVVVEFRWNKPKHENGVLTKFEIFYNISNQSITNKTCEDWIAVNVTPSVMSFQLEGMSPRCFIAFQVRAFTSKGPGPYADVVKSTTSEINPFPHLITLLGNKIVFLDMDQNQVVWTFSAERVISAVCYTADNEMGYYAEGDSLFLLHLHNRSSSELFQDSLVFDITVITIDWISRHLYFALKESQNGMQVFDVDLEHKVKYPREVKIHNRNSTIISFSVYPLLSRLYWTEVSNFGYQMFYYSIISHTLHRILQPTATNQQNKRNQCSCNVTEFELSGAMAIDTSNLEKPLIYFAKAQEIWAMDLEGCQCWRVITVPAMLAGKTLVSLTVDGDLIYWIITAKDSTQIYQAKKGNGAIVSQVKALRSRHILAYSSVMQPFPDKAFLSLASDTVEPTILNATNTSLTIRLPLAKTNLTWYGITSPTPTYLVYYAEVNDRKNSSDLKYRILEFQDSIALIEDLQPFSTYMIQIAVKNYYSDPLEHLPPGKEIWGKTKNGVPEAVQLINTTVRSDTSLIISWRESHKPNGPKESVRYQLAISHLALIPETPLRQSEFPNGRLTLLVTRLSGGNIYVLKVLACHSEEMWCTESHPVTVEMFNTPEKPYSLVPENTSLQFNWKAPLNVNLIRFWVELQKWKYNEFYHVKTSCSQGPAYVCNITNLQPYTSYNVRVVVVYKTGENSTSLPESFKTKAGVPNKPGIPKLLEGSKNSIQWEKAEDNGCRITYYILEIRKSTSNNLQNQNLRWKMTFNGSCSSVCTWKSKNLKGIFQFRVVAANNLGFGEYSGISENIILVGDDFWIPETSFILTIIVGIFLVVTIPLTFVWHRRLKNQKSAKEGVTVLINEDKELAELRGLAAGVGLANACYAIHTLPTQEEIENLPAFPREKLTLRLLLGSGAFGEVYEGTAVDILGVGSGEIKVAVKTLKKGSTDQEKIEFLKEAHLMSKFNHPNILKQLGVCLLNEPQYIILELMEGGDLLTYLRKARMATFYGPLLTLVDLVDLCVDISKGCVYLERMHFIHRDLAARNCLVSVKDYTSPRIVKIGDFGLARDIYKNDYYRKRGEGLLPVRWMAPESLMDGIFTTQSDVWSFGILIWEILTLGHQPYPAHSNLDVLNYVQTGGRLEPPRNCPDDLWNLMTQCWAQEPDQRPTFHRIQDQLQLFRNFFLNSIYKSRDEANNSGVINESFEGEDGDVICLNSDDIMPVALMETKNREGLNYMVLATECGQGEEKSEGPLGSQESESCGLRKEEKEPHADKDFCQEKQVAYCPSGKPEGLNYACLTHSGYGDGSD
Chain of Ribosomal protein S6 kinase alpha-1 (Q15418 whole entry, the tested form may be a part): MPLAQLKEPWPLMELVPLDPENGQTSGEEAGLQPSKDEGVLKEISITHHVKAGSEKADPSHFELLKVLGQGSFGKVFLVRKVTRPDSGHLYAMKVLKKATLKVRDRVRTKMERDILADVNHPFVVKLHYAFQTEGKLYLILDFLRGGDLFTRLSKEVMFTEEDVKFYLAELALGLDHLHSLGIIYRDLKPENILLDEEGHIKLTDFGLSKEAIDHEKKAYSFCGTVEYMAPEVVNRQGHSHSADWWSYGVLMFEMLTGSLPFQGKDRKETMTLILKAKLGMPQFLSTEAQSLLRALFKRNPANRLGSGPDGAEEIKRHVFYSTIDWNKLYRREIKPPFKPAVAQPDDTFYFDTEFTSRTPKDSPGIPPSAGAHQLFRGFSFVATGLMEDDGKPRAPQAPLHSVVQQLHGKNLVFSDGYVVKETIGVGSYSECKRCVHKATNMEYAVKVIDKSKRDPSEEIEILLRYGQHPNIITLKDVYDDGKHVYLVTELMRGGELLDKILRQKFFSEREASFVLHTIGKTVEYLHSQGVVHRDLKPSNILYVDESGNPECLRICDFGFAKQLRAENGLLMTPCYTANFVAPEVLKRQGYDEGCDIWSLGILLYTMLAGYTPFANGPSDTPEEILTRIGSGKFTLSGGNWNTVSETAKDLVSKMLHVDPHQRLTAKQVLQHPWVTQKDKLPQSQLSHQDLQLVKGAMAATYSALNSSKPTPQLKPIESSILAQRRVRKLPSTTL
Chain of Serine/threonine-protein kinase Nek8 (Q86SG6 whole entry): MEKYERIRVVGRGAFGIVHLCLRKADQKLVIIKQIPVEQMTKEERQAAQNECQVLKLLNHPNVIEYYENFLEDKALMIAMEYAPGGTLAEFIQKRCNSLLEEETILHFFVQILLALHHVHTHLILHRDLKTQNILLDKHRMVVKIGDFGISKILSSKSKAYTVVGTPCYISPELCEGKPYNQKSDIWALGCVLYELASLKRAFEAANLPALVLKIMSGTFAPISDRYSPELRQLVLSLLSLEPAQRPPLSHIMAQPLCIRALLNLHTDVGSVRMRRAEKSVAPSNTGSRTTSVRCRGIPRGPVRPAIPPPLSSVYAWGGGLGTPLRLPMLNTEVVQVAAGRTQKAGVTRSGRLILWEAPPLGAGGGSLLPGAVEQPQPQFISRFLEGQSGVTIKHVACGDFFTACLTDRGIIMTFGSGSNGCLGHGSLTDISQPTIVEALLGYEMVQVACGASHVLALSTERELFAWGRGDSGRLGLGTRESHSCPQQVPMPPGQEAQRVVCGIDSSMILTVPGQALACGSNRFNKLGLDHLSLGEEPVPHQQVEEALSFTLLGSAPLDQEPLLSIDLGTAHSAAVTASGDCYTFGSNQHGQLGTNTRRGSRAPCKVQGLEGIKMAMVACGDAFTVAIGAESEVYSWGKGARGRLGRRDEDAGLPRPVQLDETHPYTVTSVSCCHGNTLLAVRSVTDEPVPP
Chain of Mitogen-activated protein kinase 14 (Q16539 whole entry): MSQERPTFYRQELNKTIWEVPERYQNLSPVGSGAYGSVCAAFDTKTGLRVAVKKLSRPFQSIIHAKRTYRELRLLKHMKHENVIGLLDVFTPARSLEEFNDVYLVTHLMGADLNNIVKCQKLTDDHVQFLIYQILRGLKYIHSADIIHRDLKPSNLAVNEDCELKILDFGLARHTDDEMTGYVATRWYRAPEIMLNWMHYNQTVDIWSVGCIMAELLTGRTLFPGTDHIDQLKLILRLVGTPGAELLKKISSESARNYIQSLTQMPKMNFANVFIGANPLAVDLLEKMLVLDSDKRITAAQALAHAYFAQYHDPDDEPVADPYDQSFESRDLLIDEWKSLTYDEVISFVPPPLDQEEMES

## CCOc1cc(N2CCC(O)CC2)ccc1Nc1ncc2c(n1)N(C)c1ccccc1C(=O)N2C
[1]
  IC50: > 50 µM
[2]
  inhibition: 3.3%
[3]
  inhibition: 3.8%
[4]
  inhibition: -8.1%
[5]
  IC50: > 50 µM
[6]
  IC50: > 50 µM
[7]
  IC50: > 50 µM
[8]
  Activity: 15%
p38 delta/gamma
  IC50: > 50 µM
[9]
  IC50: > 50 µM
[10]
  inhibition: -6.4%
[11]
  IC50: > 50 µM
